In ChEMBL document CHEMBL1153215, “Investigation of the sequence and length dependence for cell-penetrating prenylated peptides” (Bioorg Med Chem Lett, 2010):
Where a SMILES comes first, the peptide text is derived from it. Bridges are numbered along the chain shown (N, C = ends). Roman numbers before positions name the chains, in order. The star is where a group is joined. Geranylgeranyl = CC(C)=CCC/C(C)=C/CC/C(C)=C/CC/C(C)=C/C*; Acryloyl(2E,3-(2-furyl)) = O=C(/C=C/c1ccco1)*

Tests used:
Type in all cases: ADME, cell-based
HeLa [1] = test: Cellular uptake in human HeLa cells at 0.3 to 3 uM after 1 hr by confocal laser-scanning microscopy
Method in brief: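 Fluorescein-labelled peptides were incubated with HeLa cells for 1 h, then the cells were washed. Cells were either fixed in 3.7% formaldehyde (1 μM peptide) or imaged live without fixation (3 μM peptide). Hoechst stained the nucleus and wheat germ agglutinin–Alexa Fluor 594 stained the plasma membrane. Internalization was viewed by confocal microscopy.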

HeLa [2] = test: Cellular uptake in human HeLa cells at 0.3 to 3 uM at 37 degC condition by FACS
Method in brief: (§1)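 HeLa cells were incubated with 0.3, 1.0 or 3.0 μM fluorescein-linked peptide for 1 h at 37 °C. Cells were then trypsinized and washed to remove surface-bound peptide. Fluorescence of 10,000 cells was read by flow cytometry, in triplicate. Values are geometric mean relative fluorescence ± standard deviation.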

HeLa [3] = test: Cellular uptake in human HeLa cells at […] at 4 degC condition by FACS
Method in brief: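 HeLa cells were incubated with 1.0 μM fluorescein-linked peptide at 4 °C, at 37 °C, or under ATP-depleting conditions. Cells were then trypsinized and washed to remove surface-bound peptide. Fluorescence of 10,000 cells was read by flow cytometry, in triplicate. Values are geometric mean relative fluorescence ± standard deviation.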

HeLa [4] = test: Cellular uptake in human HeLa cells at 0.3 to 3 uM by FACS; method in brief: as §1

Measured: Activity

CC(C)=CCC/C(C)=C/CC/C(C)=C/CC/C(C)=C/CSC[C@H](NC(=O)[C@H](CCCNC(=N)N)NC(=O)[C@H](CCCNC(=N)N)NC(=O)/C=C/c1ccco1)C(N)=O
Active: all assays above

CC(C)=CCC/C(C)=C/CC/C(C)=C/CC/C(C)=C/CSC[C@H](NC(=O)[C@H](CCCNC(=N)N)NC(=O)/C=C/c1ccco1)C(N)=O
Active: all assays above

CC(=O)N[C@@H](CCCCNC(=O)/C=C/c1ccco1)C(=O)N[C@@H](C)C(=O)N[C@@H](C)C(=O)N[C@@H](C)C(=O)N[C@@H](CO)C(=O)N[C@@H](CCCNC(=N)N)C(=O)N[C@@H](CCCNC(=N)N)C(=O)N[C@@H](CSC/C=C(\C)CC/C=C(\C)CC/C=C(\C)CCC=C(C)C)C(N)=O (Ac-K(Acryloyl(2E,3-(2-furyl)))AAASRRC(Geranylgeranyl)-NH2)
Active: all assays above

CC(=O)N[C@@H](CCCCNC(=O)/C=C/c1ccco1)C(=O)N[C@@H](C)C(=O)N[C@@H](CO)C(=O)N[C@@H](CCCNC(=N)N)C(=O)N[C@@H](CCCNC(=N)N)C(=O)N[C@@H](CSC/C=C(\C)CC/C=C(\C)CC/C=C(\C)CCC=C(C)C)C(N)=O (Ac-K(Acryloyl(2E,3-(2-furyl)))ASRRC(Geranylgeranyl)-NH2)
Active: all assays above

CC[C@H](C)[C@H](NC(=O)[C@H](CCCCN)NC(=O)[C@@H](NC(=O)[C@H](CC(N)=O)NC(=O)[C@H](CCCNC(=N)N)NC(=O)[C@@H](N)CSSC[C@H](NC(=O)[C@H](CCCNC(=N)N)NC(=O)[C@H](CCCNC(=N)N)NC(=O)[C@H](CO)NC(=O)[C@H](CCCCN)NC(=O)[C@H](CCCCN)NC(=O)/C=C/c1ccco1)C(=O)N[C@H](C(=O)N[C@@H](CC(C)C)C(=O)N[C@@H](CC(C)C)C(=O)O)C(C)C)[C@@H](C)CC)C(=O)N[C@@H](Cc1c[nH]c2ccccc12)C(=O)N[C@@H](Cc1ccccc1)C(=O)N[C@@H](CCC(N)=O)C(=O)N[C@@H](CC(N)=O)C(=O)N[C@@H](CCCNC(=N)N)C(=O)N[C@@H](CCCNC(=N)N)C(=O)N[C@@H](CC(N)=O)C(=O)N[C@@H](CC(C)C)C(=O)N[C@@H](CCCCN)C(=O)N[C@@H](Cc1c[nH]c2ccccc12)C(=O)N[C@@H](CCCCN)C(=O)N[C@@H](CCCCN)C(=O)O (I: H-CRNIKIWFQNRRNLKWKK-OH / II: {Acryloyl(2E,3-(2-furyl))}-KKSRRCVLL-OH; disulfide I:1-II:6)
Active: all assays above
